Measured values as given in ChEMBL document CHEMBL5058577, “EUbOPEN Chemogenomics Library 2 (Multiplex)” (2022).

System: HEK-293T
Test: Multiplex assay against HEK293T
Type: toxicity, cell-based
Details: human
Summary of the method: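 On a CQ1 microscope at 37°C and 5% CO2, live cells were imaged after compound addition. They had been stained at seeding with Hoechst33342, BioTracker Green Microtubule Cytoskeleton Dye, MitoTracker Red and Annexin V Alexa Fluor 680. CellPathfinder machine-learning gating assigned cells to Hoechst high-intensity objects or normal cells, normal cells to healthy, pyknosed or fragmented nuclei, and pyknosed cells to mitotic or apoptotic. Tubulin, mitochondrial-mass and membrane-permeability phenotypes are per cents of healthy-nucleus cells.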

[1] = 12 h, 1 µM, compound concentration 1 uM, replicate 1
[2] = 12 h, 1 µM, compound concentration 1 uM, replicate 2
[3] = 12 h, 10 µM, compound concentration 10 uM, replicate 1
[4] = 12 h, 10 µM, compound concentration 10 uM, replicate 2
[5] = 24 h, 1 µM, compound concentration 1 uM, replicate 1
[6] = 24 h, 1 µM, compound concentration 1 uM, replicate 2
[7] = 24 h, 10 µM, compound concentration 10 uM, replicate 1
[8] = 24 h, 10 µM, compound concentration 10 uM, replicate 2
[9] = 48 h, 1 µM, compound concentration 1 uM, replicate 1
[10] = 48 h, 1 µM, compound concentration 1 uM, replicate 2
[11] = 48 h, 10 µM, compound concentration 10 uM, replicate 1
[12] = 48 h, 10 µM, compound concentration 10 uM, replicate 2

Structure (SMILES): Cc1cc(-c2ccc3c(c2)CC[C@H]3N2CC3(CCN(C(=O)Cc4cn5cc(C)sc5n4)CC3)C2)ncn1 [PF-5190457]
- Population Apoptotic (%) [1]: 36%
- Population Fragmented Nuclei (%) [1]: 5%
- Population Healthy Nuclei (%) [1]: 83%
- Population Hoechst High Intensity Objects (%) [1]: 5%
- Population Membrane Permeable-Phenotype (%) [1]: 0%
- Population Mitochondria Different-Phenotype (%) [1]: 40%
- Population Mitotic Cells (%) [1]: 63%
- Population Normal (%) [1]: 94%
- Population Pyknosed Nuclei (%) [1]: 11%
- Population Tubulin-Different-Phenotype (%) [1]: 25%
- Total Cell Count [1]: 418
- Population Apoptotic (%) [2]: 47%
- Population Fragmented Nuclei (%) [2]: 8%
- Population Healthy Nuclei (%) [2]: 72%
- Population Hoechst High Intensity Objects (%) [2]: 10%
- Population Mitochondria Different-Phenotype (%) [2]: 53%
- Population Mitotic Cells (%) [2]: 52%
- Population Normal (%) [2]: 89%
- Population Pyknosed Nuclei (%) [2]: 19%
- Population Tubulin-Different-Phenotype (%) [2]: 22%
- Total Cell Count [2]: 258
- Population Apoptotic (%) [3]: 40%
- Population Fragmented Nuclei (%) [3]: 9%
- Population Healthy Nuclei (%) [3]: 75%
- Population Hoechst High Intensity Objects (%) [3]: 11%
- Population Membrane Permeable-Phenotype (%) [3]: 0%
- Population Mitochondria Different-Phenotype (%) [3]: 53%
- Population Mitotic Cells (%) [3]: 60%
- Population Normal (%) [3]: 88%
- Population Pyknosed Nuclei (%) [3]: 14%
- Population Tubulin-Different-Phenotype (%) [3]: 37%
- Total Cell Count [3]: 455
- Population Apoptotic (%) [4]: 54%
- Population Fragmented Nuclei (%) [4]: 3%
- Population Healthy Nuclei (%) [4]: 80%
- Population Hoechst High Intensity Objects (%) [4]: 8%
- Population Mitochondria Different-Phenotype (%) [4]: 70%
- Population Mitotic Cells (%) [4]: 45%
- Population Normal (%) [4]: 91%
- Population Pyknosed Nuclei (%) [4]: 16%
- Population Tubulin-Different-Phenotype (%) [4]: 40%
- Total Cell Count [4]: 322
- Population Apoptotic (%) [5]: 21%
- Population Fragmented Nuclei (%) [5]: 8%
- Population Healthy Nuclei (%) [5]: 77%
- Population Hoechst High Intensity Objects (%) [5]: 2%
- Population Membrane Permeable-Phenotype (%) [5]: 0%
- Population Mitochondria Different-Phenotype (%) [5]: 24%
- Population Mitotic Cells (%) [5]: 78%
- Population Normal (%) [5]: 97%
- Population Pyknosed Nuclei (%) [5]: 13%
- Population Tubulin-Different-Phenotype (%) [5]: 16%
- Total Cell Count [5]: 549
- Population Apoptotic (%) [6]: 45%
- Population Fragmented Nuclei (%) [6]: 11%
- Population Healthy Nuclei (%) [6]: 78%
- Population Hoechst High Intensity Objects (%) [6]: 7%
- Population Membrane Permeable-Phenotype (%) [6]: 1%
- Population Mitochondria Different-Phenotype (%) [6]: 35%
- Population Mitotic Cells (%) [6]: 54%
- Population Normal (%) [6]: 92%
- Population Pyknosed Nuclei (%) [6]: 9%
- Population Tubulin-Different-Phenotype (%) [6]: 11%
- Total Cell Count [6]: 352
- Population Apoptotic (%) [7]: 25%
- Population Fragmented Nuclei (%) [7]: 10%
- Population Healthy Nuclei (%) [7]: 75%
- Population Hoechst High Intensity Objects (%) [7]: 5%
- Population Membrane Permeable-Phenotype (%) [7]: 1%
- Population Mitochondria Different-Phenotype (%) [7]: 28%
- Population Mitotic Cells (%) [7]: 74%
- Population Normal (%) [7]: 94%
- Population Pyknosed Nuclei (%) [7]: 14%
- Population Tubulin-Different-Phenotype (%) [7]: 30%
- Total Cell Count [7]: 638
- Population Apoptotic (%) [8]: 36%
- Population Fragmented Nuclei (%) [8]: 5%
- Population Healthy Nuclei (%) [8]: 81%
- Population Hoechst High Intensity Objects (%) [8]: 6%
- Population Membrane Permeable-Phenotype (%) [8]: 0%
- Population Mitochondria Different-Phenotype (%) [8]: 51%
- Population Mitotic Cells (%) [8]: 63%
- Population Normal (%) [8]: 93%
- Population Pyknosed Nuclei (%) [8]: 13%
- Population Tubulin-Different-Phenotype (%) [8]: 23%
- Total Cell Count [8]: 425
- Population Apoptotic (%) [9]: 25%
- Population Fragmented Nuclei (%) [9]: 14%
- Population Healthy Nuclei (%) [9]: 79%
- Population Hoechst High Intensity Objects (%) [9]: 1%
- Population Membrane Permeable-Phenotype (%) [9]: 1%
- Population Mitochondria Different-Phenotype (%) [9]: 18%
- Population Mitotic Cells (%) [9]: 74%
- Population Normal (%) [9]: 98%
- Population Pyknosed Nuclei (%) [9]: 5%
- Population Tubulin-Different-Phenotype (%) [9]: 9%
- Total Cell Count [9]: 873
- Population Apoptotic (%) [10]: 39%
- Population Fragmented Nuclei (%) [10]: 12%
- Population Healthy Nuclei (%) [10]: 80%
- Population Hoechst High Intensity Objects (%) [10]: 3%
- Population Mitochondria Different-Phenotype (%) [10]: 21%
- Population Mitotic Cells (%) [10]: 60%
- Population Normal (%) [10]: 96%
- Population Pyknosed Nuclei (%) [10]: 6%
- Population Tubulin-Different-Phenotype (%) [10]: 10%
- Total Cell Count [10]: 531
- Population Apoptotic (%) [11]: 24%
- Population Fragmented Nuclei (%) [11]: 14%
- Population Healthy Nuclei (%) [11]: 77%
- Population Hoechst High Intensity Objects (%) [11]: 2%
- Population Membrane Permeable-Phenotype (%) [11]: 0%
- Population Mitochondria Different-Phenotype (%) [11]: 27%
- Population Mitotic Cells (%) [11]: 76%
- Population Normal (%) [11]: 97%
- Population Pyknosed Nuclei (%) [11]: 8%
- Population Tubulin-Different-Phenotype (%) [11]: 20%
- Total Cell Count [11]: 927
- Population Apoptotic (%) [12]: 46%
- Population Fragmented Nuclei (%) [12]: 13%
- Population Healthy Nuclei (%) [12]: 78%
- Population Hoechst High Intensity Objects (%) [12]: 4%
- Population Mitochondria Different-Phenotype (%) [12]: 32%
- Population Mitotic Cells (%) [12]: 53%
- Population Normal (%) [12]: 95%
- Total Cell Count [12]: 520
